Measured values taken from ChEMBL document CHEMBL1142008, “Discovery and investigation of a novel class of thiophene-derived antagonists of the human glucagon receptor” (Bioorg Med Chem Lett, 2005).

Columns and labels:
[1] = biological target: T1, Glucagon receptor (Homo sapiens, UniProt P47871); test: Inhibition of glucagon induced cAMP accumulation in human glucagon receptor transfected CHO cells; format: functional, cell-based
In short: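 Functional antagonism in CHO cells transfected with human glucagon receptor. Read-out is inhibition of glucagon-induced cAMP accumulation. Mean of at least two experiments, SD <50% of mean.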

[2] = biological target: T1, Glucagon receptor; test: Inhibitory concentration towards binding of [125I]glucagon to the human glucagon receptor expressed in CHO cells; format: cell-based
[3] = Plasma clearance measured in mouse after intravenous administration of 1 mg/kg; n = 3; format: ADME, organism-based; design: dose 1 mg/kg, route intravenous; details: in vivo
In short: (§1)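 Mouse PK, n = 3 mice per route. Dosed both IV and PO: 1.0 mg/kg IV / 2.0 mg/kg PO for one compound, 5.0 mg/kg IV / 10.0 mg/kg PO for others. Plasma clearance, Vdss, t1/2, Cmax, dose-normalized oral AUC and F% derived.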

[4] = Steady state volume distribution measured in mouse after intravenous administration of 1 mg/kg; format: ADME, organism-based; design: dose 1 mg/kg, route intravenous; details: in vivo, read-out: Vdss; in short: as §1
[5] = Oral bioavailability in mouse (dose 2 mg/kg); format: ADME, organism-based; details: in vivo; in short: as §1
[6] = Bioavailability in mouse (dose 1 mg/kg i.v.); format: ADME, organism-based; details: in vivo, iv; in short: as §1
[7] = Steady state volume distribution measured in mouse after peroral administration of 2 mg/kg; format: ADME, organism-based; design: dose 2 mg/kg, route oral; details: in vivo, po; in short: as §1
[8] = Maximum plasma concentration measured in mouse after oral administration of 2 mg/kg
[9] = Plasma clearance measured in mouse after peroral administration of 2 mg/kg; n = 3; format: ADME, organism-based; design: dose 2 mg/kg, route oral; details: in vivo, po; in short: as §1
[10] = Maximum plasma concentration measured in mouse after peroral administration of 2 mg/kg; format: ADME, organism-based; design: dose 2 mg/kg, route oral; details: po; in short: as §1
[11] = Half life measured in mouse after peroral administration of 2 mg/kg; format: ADME, organism-based; design: dose 2 mg/kg, route oral; details: in vivo, po; in short: as §1
[12] = Half life measured in mouse after intravenous administration of 1 mg/kg; format: ADME, organism-based; design: dose 1 mg/kg, route intravenous; details: in vivo; in short: as §1
[13] = Maximum plasma concentration measured in mouse after intravenous administration of 1 mg/kg; format: ADME, organism-based; design: dose 1 mg/kg, route intravenous; in short: as §1
[14] = biological target: T1, Glucagon receptor; test: Percent inhibition of glucagon induced cAMP accumulation in human glucagon receptor transfected CHO cells at a compound concentration of 10 uM; format: functional, cell-based
In short: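 Functional antagonism in CHO cells transfected with human glucagon receptor. Read-out is inhibition of glucagon-induced cAMP accumulation. Reported as IC50, or as percent inhibition at 10 µM compound. Mean of at least two experiments, SD <50% of mean.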

T1 sequence (P47871 whole entry): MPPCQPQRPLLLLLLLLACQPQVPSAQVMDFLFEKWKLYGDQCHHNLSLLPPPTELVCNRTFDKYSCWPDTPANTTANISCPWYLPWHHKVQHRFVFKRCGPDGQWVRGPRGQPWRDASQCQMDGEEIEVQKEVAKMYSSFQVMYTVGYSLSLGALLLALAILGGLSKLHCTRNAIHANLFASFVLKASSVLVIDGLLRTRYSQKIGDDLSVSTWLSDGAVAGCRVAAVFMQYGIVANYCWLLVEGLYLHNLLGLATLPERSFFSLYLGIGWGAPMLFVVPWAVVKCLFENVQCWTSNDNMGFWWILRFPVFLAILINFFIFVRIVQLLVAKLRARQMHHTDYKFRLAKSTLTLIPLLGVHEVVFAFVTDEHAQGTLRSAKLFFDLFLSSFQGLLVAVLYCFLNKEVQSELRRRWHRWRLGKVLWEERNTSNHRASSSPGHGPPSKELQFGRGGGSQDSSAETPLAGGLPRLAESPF

Structure (SMILES): CCC(CC)C(=O)Nc1sc2c(c1C#N)CCC(C(C)(C)CC)C2 (stereo unspecified)
- IC50 [1]: 129 nM
- IC50 [2]: 181 nM

Structure (SMILES): CCC(CC)C(=O)Nc1sc2c(c1C#N)CCC(N(C)Cc1ccc(Cl)cc1Cl)C2 (stereo unspecified)
- Clp [3]: 50 mL/min/kg
- IC50 [1]: 63 nM
- Vd [4]: 3.4 L/kg
- bioavailability [5]: 9.2%
- bioavailability [6]: 9.2%
- Vdss [7]: 3.4 L/kg
- IC50 [2]: 92 nM
- Cmax [8]: 80 nM
- Clp [9]: 50 mL/min/kg
- Cmax [10]: 80 nM
- half-life [11]: 1.9 h
- half-life [12]: 1.9 h

Structure (SMILES): CCC(CC)C(=O)Nc1sc2c(c1C#N)CCC(N(Cc1ccc(Cl)cc1Cl)C(C)C)C2 (stereo unspecified)
- IC50 [1]: 59 nM
- IC50 [2]: 129 nM

Structure (SMILES): CCC(CC)C(=O)Nc1sc(-c2nc(CC(C)C)no2)c(C)c1C#N
- Clp [3]: 84 mL/min/kg
- IC50 [1]: 185 nM
- Vd [4]: 16 L/kg
- bioavailability [5]: 39%
- bioavailability [6]: 39%
- Vdss [7]: 16 L/kg
- IC50 [2]: 368 nM
- Cmax [13]: 800 nM
- Clp [9]: 84 mL/min/kg
- Cmax [10]: 800 nM
- half-life [11]: 2.7 h
- half-life [12]: 2.7 h

Structure (SMILES): CCC(CC)C(=O)Nc1sc(-c2nnc(CC(C)C)o2)c(C)c1C#N
- IC50 [2]: 3210 nM

Structure (SMILES): CCC(CC)C(=O)Nc1sc(C(=O)N(Cc2ccc(Cl)cc2Cl)C(C)C)c(C)c1C#N
- IC50 [1]: 41 nM
- IC50 [2]: 153 nM

Structure (SMILES): CCC(CC)C(=O)Nc1sc2c(c1C#N)CCC(N(C)C1CCCc3ccccc31)C2 (single isomer, unassigned; form 2)
- IC50 [1]: 59 nM
- IC50 [2]: 118 nM

Structure (SMILES): CCC(C)(C)C1CCc2c(sc(NC(=O)c3ccc(Br)cc3)c2C#N)C1 (stereo unspecified)
- IC50 [2]: > 20000 nM

Structure (SMILES): CCC(CC)C(=O)Nc1sc2c(c1C#N)CCC(N(C)C1CCCc3ccccc31)C2 (single isomer, unassigned; form 1)
- IC50 [1]: 158 nM
- IC50 [2]: 139 nM

Structure (SMILES): CCC(CC)C(=O)Nc1sc(-c2nc(Cc3ccc(Cl)cc3Cl)no2)c(C)c1C#N
- Clp [3]: 23 mL/min/kg
- IC50 [1]: 34 nM
- Vd [4]: 8.7 L/kg
- bioavailability [5]: 36%
- bioavailability [6]: 36%
- Vdss [7]: 8.7 L/kg
- IC50 [2]: 89 nM
- Cmax [13]: 800 nM
- Clp [9]: 23 mL/min/kg
- Cmax [10]: 800 nM
- half-life [11]: 5.1 h
- half-life [12]: 5.1 h

Structure (SMILES): CCC(CC)C(=O)Nc1sc2c(c1C(N)=O)CCC(C(C)(C)CC)C2 (stereo unspecified)
- IC50 [2]: 870 nM
- inhibition [14]: 38%

Structure (SMILES): CCC(CC)C(=O)Nc1sc2c(c1C#N)CCC(N(C)Cc1ccccc1)C2 (stereo unspecified)
- IC50 [2]: 3820 nM
